Data published in ChEMBL document CHEMBL1221285, “Inhibition of interleukin-1beta converting enzyme (ICE or caspase 1) by aspartyl acyloxyalkyl ketones and aspartyl amidooxyalkyl ketones” (Bioorg Med Chem Lett, 2010).

How the values were obtained:
[1] = target: T1, Caspase-1 (Homo sapiens) (UniProt P29466); experiment: Inhibition of ICE in human PBMC
T1 sequence (whole entry): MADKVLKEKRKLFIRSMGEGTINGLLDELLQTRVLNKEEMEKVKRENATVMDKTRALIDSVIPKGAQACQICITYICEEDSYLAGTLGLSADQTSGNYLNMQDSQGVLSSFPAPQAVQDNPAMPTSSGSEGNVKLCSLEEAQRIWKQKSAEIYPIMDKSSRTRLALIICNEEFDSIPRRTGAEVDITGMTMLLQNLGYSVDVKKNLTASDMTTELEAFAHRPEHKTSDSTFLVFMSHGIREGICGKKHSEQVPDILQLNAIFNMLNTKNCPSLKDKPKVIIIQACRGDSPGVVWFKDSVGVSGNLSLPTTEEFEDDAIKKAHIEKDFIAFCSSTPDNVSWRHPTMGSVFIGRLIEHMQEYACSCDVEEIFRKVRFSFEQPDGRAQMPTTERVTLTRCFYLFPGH
Method in brief: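 Human PBMC isolated from heparinized blood over Ficoll, washed three times in PBS, then held in RPMI 1640 with glutamine, penicillin, streptomycin and 2% human AB serum at 10^6 cells per well. Cells were stimulated overnight with LPS 10 ng/mL with or without inhibitor. Mature IL-1b in the medium was measured by ELISA. IC50 is the concentration reducing IL-1b by 50%.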

[2] = target: T2, Caspase-1 (Homo sapiens, UniProt P29466); experiment: Inhibition of ICE
T2 sequence (P29466 whole entry): T1 sequence (whole entry)
Method in brief: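 Recombinant ICE; inhibition followed by fluorescence. Ki reported as the geometric mean of two or more experiments.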

Compound | IC50 [1] | IC50 [2] | Ki [2]
CC(C)[C@H](NC(=O)OCc1ccccc1)C(=O)N[C@@H](C)C(=O)N[C@@H](CC(=O)O)C(=O)COC(=O)C(Cc1ccccc1)Cc1ccccc1 | 1400 nM | 3 nM | 2 nM
Cc1ccc2ccccc2c1CC(=O)OCC(=O)[C@H](CC(=O)O)NC(=O)OCc1ccccc1 |  |  | 4400 nM
O=C(O)C[C@H](NC(=O)OCc1ccccc1)C(=O)CON1C(=O)C[C@@H]2CCCC[C@H]21 |  |  | 17500 nM
CC(C)[C@H](NC(=O)OCc1ccccc1)C(=O)N[C@@H](C)C(=O)N[C@@H](CC(=O)O)C(=O)COC(=O)Cc1cccc2ccccc12 | 600 nM | 2 nM | 3 nM
CC(C(=O)OCC(=O)[C@H](CC(=O)O)NC(=O)OCc1ccccc1)c1cccc2ccccc12 (stereo partly specified) |  |  | 1000 nM
O=C(O)C[C@H](NC(=O)OCc1ccccc1)C(=O)COC(=O)CCc1ccccc1 |  |  | 4500 nM
O=C(O)C[C@H](NC(=O)OCc1ccccc1)C(=O)COC(=O)COc1cccc2ccccc12 |  |  | 1000 nM
COC(=O)C[C@H]1CCC[C@H]2CC(=O)N(OCC(=O)[C@H](CC(=O)O)NC(=O)[C@H](C)NC(=O)[C@@H](NC(=O)OCc3ccccc3)C(C)C)[C@@H]12 | 4800 nM | 26 nM | 7 nM
CC(C)[C@H](NC(=O)OCc1ccccc1)C(=O)N[C@@H](C)C(=O)N[C@@H](CC(=O)O)C(=O)CON1C(=O)C[C@@H]2CCCC[C@@H]21 | 2400 nM | 3 nM | 1 nM
O=C(O)C[C@H](NC(=O)OCc1ccccc1)C(=O)CONC(=O)Cc1ccccc1 |  |  | 66500 nM
O=C(O)C[C@H](NC(=O)OCc1ccccc1)C(=O)COC(=O)Cc1ccc2ccccc2c1 |  |  | 1300 nM
O=C(O)C[C@H](NC(=O)OCc1ccccc1)C(=O)CON1C(=O)C[C@@H]2CCCC[C@@H]21 |  |  | 9200 nM
O=C(O)C[C@H](NC(=O)OCc1ccccc1)C(=O)COC(=O)Cc1csc2ccccc12 |  |  | 1200 nM
O=C(O)C[C@H](NC(=O)OCc1ccccc1)C(=O)COC(=O)Cc1cccc2ccccc12 |  |  | 500 nM
O=C(O)C[C@H](NC(=O)OCc1ccccc1)C(=O)CONC(=O)CCc1ccccc1 |  |  | 27500 nM
CC(C)[C@H](NC(=O)OCc1ccccc1)C(=O)N[C@@H](C)C(=O)N[C@@H](CC(=O)O)C(=O)COC(=O)CC(c1ccccc1)c1ccccc1 | 4300 nM | 5 nM | 1 nM
O=C(O)C[C@H](NC(=O)OCc1ccccc1)C(=O)COC(=O)Cc1ccccc1 |  |  | 8300 nM
O=C(O)C[C@H](NC(=O)OCc1ccccc1)C(=O)COC(=O)COc1ccccc1 |  |  | 1700 nM
O=C(O)C[C@H](NC(=O)OCc1ccccc1)C(=O)CON1Cc2ccccc2C1=O |  |  | 14000 nM
CC(C)[C@H](NC(=O)OCc1ccccc1)C(=O)N[C@@H](C)C(=O)N[C@@H](CC(=O)O)C(=O)CON1C(=O)Cc2ccccc21 | 3000 nM | 3 nM | 2 nM
CC(C)[C@H](NC(=O)OCc1ccccc1)C(=O)N[C@@H](C)C(=O)N[C@@H](CC(=O)O)C(=O)CCCCCc1ccccc1 | 4900 nM | 976 nM | 134 nM

Compound | IC50 [1] | IC50 [2] | Ki [2]
O=C(O)C[C@H](NC(=O)OCc1ccccc1)C(=O)CONC(=O)Cc1cccc2ccccc12 |  |  | 84000 nM
O=C(O)C[C@H](NC(=O)OCc1ccccc1)C(=O)CONC(=O)c1ccccc1 |  |  | 21000 nM
O=C(O)C[C@H](NC(=O)OCc1ccccc1)C(=O)COC(=O)CC(c1ccccc1)c1ccccc1 |  |  | 800 nM
O=C(O)C[C@H](NC(=O)OCc1ccccc1)C(=O)COC(=O)Cc1cccc2scnc12 |  |  | 2600 nM
O=C(O)C[C@H](NC(=O)OCc1ccccc1)C(=O)COCCCCCc1ccccc1 |  |  | 119000 nM
O=C(O)C[C@H](NC(=O)OCc1ccccc1)C(=O)COC(=O)Cc1coc2ccccc12 |  |  | 800 nM
O=C(O)C[C@H](NC(=O)OCc1ccccc1)C(=O)COC(=O)CNc1ccccc1 |  |  | 5600 nM
O=C(O)C[C@H](NC(=O)OCc1ccccc1)C(=O)COC(=O)CCc1ccc2ccccc2c1 |  |  | 6000 nM
Cc1ccc(CC(=O)OCC(=O)[C@H](CC(=O)O)NC(=O)OCc2ccccc2)c2ccccc12 |  |  | 1300 nM
O=C(O)C[C@H](NC(=O)OCc1ccccc1)C(=O)COC(=O)Cc1c[nH]c2ccccc12 |  |  | 600 nM
CC(=O)N[C@@H](Cc1ccc(O)cc1)C(=O)N[C@H](C(=O)N[C@@H](C)C(=O)N[C@@H](CC(=O)O)C(=O)CCCCCc1ccccc1)C(C)C | 900 nM | 78 nM | 
O=C(O)C[C@H](NC(=O)OCc1ccccc1)C(=O)CON1C(=O)Cc2ccccc21 |  |  | 6770 nM
COC(=O)C[C@H]1CCC[C@H]2CC(=O)N(OCC(=O)[C@H](CC(=O)O)NC(=O)OCc3ccccc3)[C@@H]12 |  |  | 15000 nM
O=C(O)C[C@H](NC(=O)OCc1ccccc1)C(=O)CONC(=O)CCc1cccc2ccccc12 |  |  | 298000 nM
Cc1cccc2cccc(CC(=O)OCC(=O)[C@H](CC(=O)O)NC(=O)OCc3ccccc3)c12 |  |  | 8500 nM
O=C(O)C[C@H](NC(=O)OCc1ccccc1)C(=O)CON1C(=O)C2C3C=CC(O3)C2C1=O (stereo partly specified) |  |  | 1500 nM
O=C(O)C[C@H](NC(=O)OCc1ccccc1)C(=O)COC(=O)CSc1ccccc1 |  |  | 1100 nM
Cc1cccc2c(CC(=O)OCC(=O)[C@H](CC(=O)O)NC(=O)OCc3ccccc3)cccc12 |  |  | 2000 nM
O=C(O)C[C@H](NC(=O)OCc1ccccc1)C(=O)COC(=O)CCCc1ccccc1 |  |  | 16000 nM
O=C(O)C[C@H](NC(=O)OCc1ccccc1)C(=O)COC(=O)CC(c1ccccc1)c1ccccn1 (stereo partly specified) |  |  | 1100 nM
